≈ marks a conversion by molar mass, not a printed value.
What was measured:
[1] = test system: HEK293; assay: Cytotoxicity against HEK293 cells assessed as cell viability at 143 uM relative to control; settings: human, hek293, 143 µM
[2] = test system: Staphylococcus epidermidis; assay: Antibacterial activity against clinical isolate methicillin resistant Staphylococcus epidermidis AB 735 assessed as inhibition of bacterial growth incubated for 22 to 24 hrs; format: functional; settings: time 22-24 hrs
[3] = test system: HepG2; assay: Cytotoxicity against human HepG2 cells assessed as cell viability at 143 uM relative to control; settings: hepg2, 143 µM
[4] = test system: Mycobacterium tuberculosis; assay: Antibacterial activity against Mycobacterium tuberculosis H37Rv ATCC 25618 assessed as inhibition of bacterial growth incubated for 2 days by CLSI protocol based broth microdilution method; format: functional; settings: H37Rv ATCC 25618, 48 h, time 2 day
[5] = Cytotoxicity against human HepG2 cells assessed as inhibition of cell growth at 64 ug/ml relative to control; format: toxicity, cell-based; settings: at 64 µg/mL, read-out: Activity
In short: (§1)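 MTT proliferation assay on HEK293 (normal embryonic kidney) or HepG2 (liver cancer) cells. Cells are seeded at 10000 cells/well and adhered at 37 °C, 5% CO₂. Compounds are tested at 64 to 1 µg/mL (143 to 4.6 µM) in triplicate, with a DMSO vehicle control. Incubation is 48 h, followed by MTT (1 mg/mL) for 3 h at 37 °C.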

[6] = test system: Staphylococcus aureus; assay: Antibacterial activity against methicillin resistant Staphylococcus aureus ATCC 33591 assessed as inhibition of bacterial growth incubated for 22 to 24 hrs; format: functional; settings: time 22-24 hrs
In short: (§2)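 Broth microdilution MIC. Strains were subcultured on Soybean Casein Digest Agar, and inocula were taken from mid-log culture, adjusted to McFarland (~10⁸ CFU/mL), then diluted to ~10⁵ CFU/mL. Serial dilutions ran from 64 to 0.03 µg/mL. Plates were incubated 22–24 h at 37 °C, in triplicate. MIC was the lowest concentration with no visible growth.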

[7] = Cytotoxicity against human A549 cells assessed as inhibition of cell growth at 64 ug/ml relative to control; format: toxicity, cell-based; settings: at 64 µg/mL, read-out: Activity
In short: (§3)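 MTT proliferation assay. A549 cells are seeded at 10000 cells/well and allowed to adhere at 37 °C, 5% CO₂. Compounds are added at 64 to 1 µg/mL (143 to 4.6 µM) in triplicate, with a DMSO vehicle control. Incubation is 24 h, then MTT (1 mg/mL) is added for 3 h at 37 °C.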

[8] = test system: HEK293; assay: Cytotoxicity against HEK293 cells assessed as inhibition of cell growth upto 64 ug/ml; format: toxicity, cell-based; settings: human, dose < 64 µg/ml
[9] = test system: Enterococcus faecalis; assay: Antibacterial activity against vancomycin resistant Enterococcus faecalis ATCC 700802 assessed as inhibition of bacterial growth incubated for 22 to 24 hrs; format: functional; settings: time 22-24 hrs
In short: as §2

[10] = test system: Mycolicibacterium smegmatis; assay: Antibacterial activity against Mycobacterium smegmatis ATCC 607 assessed as inhibition of bacterial growth incubated for 2 days by CLSI protocol based broth microdilution method; format: functional; settings: ATCC 607, 48 h, time 2 day
In short: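 CLSI broth microdilution in Middlebrook 7H9 with 10% ADC. Compounds are dissolved in DMSO at 4.0 mg/mL (stock) and serially diluted from 64 to 0.015 µg/mL. Inoculum is ~10⁵ CFU/mL, checked by plating on 7H11 agar. Rifampin and levofloxacin are positive controls; drug-free broth with DMSO is the negative control. Growth inhibition is read after 2 days at 37 °C as MIC.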

[11] = test system: Acinetobacter baumannii; assay: Antibacterial activity against clinical isolate Acinetobacter baumannii BAA 747 assessed as inhibition of bacterial growth incubated for 22 to 24 hrs; format: functional; settings: time 22-24 hrs
[12] = test system: Pseudomonas aeruginosa; assay: Antibacterial activity against clinical isolate Pseudomonas aeruginosa AB 645 assessed as inhibition of bacterial growth incubated for 22 to 24 hrs; format: functional; settings: time 22-24 hrs
[13] = test system: HepG2; assay: Cytotoxicity against human HepG2 cells assessed as inhibition of cell growth upto 32 ug/ml; format: toxicity, cell-based; settings: dose < 32 µg/ml
In short: as §1

[14] = test system: A549; assay: Cytotoxicity against human A549 cells assessed as inhibition of cell growth upto 32 ug/ml; format: toxicity, cell-based; settings: dose < 32 µg/ml
In short: as §3

[15] = test system: Moraxella catarrhalis; assay: Antibacterial activity against Moraxella catarrhalis ATCC 25238 assessed as inhibition of bacterial growth incubated for 22 to 24 hrs; format: functional; settings: time 22-24 hrs
In short: (§4)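 Broth MIC referenced to an earlier protocol. Inocula come from mid-log cultures sub-cultured on soybean casein digest agar, adjusted to McFarland (~10⁸ CFU/mL), then diluted to ~10⁵ CFU/mL. Compounds and controls are serially diluted from 64 to 0.03 µg/mL. Tested in triplicate, read after 22–24 h at 37 °C. MIC is the lowest concentration with no visible growth.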

[16] = test system: Staphylococcus aureus; assay: Antibacterial activity against methicillin sensitive Staphylococcus aureus ATCC 29213 assessed as inhibition of bacterial growth incubated for 22 to 24 hrs; format: functional; settings: time 22-24 hrs
In short: as §4

[17] = test system: Klebsiella pneumoniae; assay: Antibacterial activity against clinical isolate Klebsiella pneumoniae AB 356 assessed as inhibition of bacterial growth incubated for 22 to 24 hrs; format: functional; settings: time 22-24 hrs
[18] = test system: Enterococcus faecium; assay: Antibacterial activity against Enterococcus faecium ATCC 49624 assessed as inhibition of bacterial growth incubated for 22 to 24 hrs; format: functional; settings: time 22-24 hrs
In short: as §4

[19] = test system: A549; assay: Cytotoxicity against human A549 cells assessed as cell viability at 143 uM relative to control; settings: a549, 143 µM
[20] = test system: Escherichia coli; assay: Antibacterial activity against clinical isolate Escherichia coli AB 117 assessed as inhibition of bacterial growth incubated for 22 to 24 hrs; format: functional; settings: time 22-24 hrs

Compound	viability [1]	MIC [2]	viability [3]	MIC [4]	inhibition at 64 ug/ml [5]	MIC [6]	inhibition at 64 ug/ml [7]	Activity [8]	MIC [9]	MIC [10]	MIC [11]	MIC [12]	Activity [13]	Activity [14]	MIC [15]	MIC [16]	MIC [17]	MIC [18]	viability [19]	MIC [20]
COc1ccc2nc(CN3CCN(S(=O)(=O)c4ccccc4F)CC3)cc(OC)c2c1	100.8%	32 µg/mL (≈ 71.8 µM)	97.7%	0.063 µg/mL (≈ 0.141 µM)	< 12%	8 µg/mL (≈ 18 µM)	< 12%	Non-Toxic	1 µg/mL (≈ 2.24 µM)	0.031 µg/mL (≈ 0.0696 µM)	> 64 µg/mL	> 64 µg/mL	Non-Toxic	Non-Toxic	0.06 µg/mL (≈ 0.135 µM)	0.03 µg/mL (≈ 0.0673 µM)	> 64 µg/mL	2 µg/mL (≈ 4.49 µM)	91.1%	8 µg/mL (≈ 18 µM)
COc1cc(CN2CCN(S(=O)(=O)c3ccc(C)cc3)CC2)nc2ccc(F)cc12	–	32 µg/mL (≈ 74.5 µM)	–	> 64 µg/mL	–	> 64 µg/mL	–	–	> 64 µg/mL	> 64 µg/mL	> 64 µg/mL	> 64 µg/mL	–	–	16 µg/mL (≈ 37.3 µM)	64 µg/mL (≈ 149 µM)	> 64 µg/mL	> 64 µg/mL	–	> 64 µg/mL
COc1ccc2nc(CN3CCN(S(=O)(=O)c4cccc5ccccc45)CC3)cc(OC)c2c1	–	> 64 µg/mL	–	> 64 µg/mL	–	> 64 µg/mL	–	–	> 64 µg/mL	> 64 µg/mL	> 64 µg/mL	> 64 µg/mL	–	–	> 64 µg/mL	> 64 µg/mL	> 64 µg/mL	> 64 µg/mL	–	> 64 µg/mL
COc1ccc2nc(CN3CCN(S(=O)(=O)c4ccc(F)cc4)CC3)cc(OC)c2c1	–	> 64 µg/mL	–	> 64 µg/mL	–	> 64 µg/mL	–	–	> 64 µg/mL	> 64 µg/mL	> 64 µg/mL	> 64 µg/mL	–	–	> 64 µg/mL	> 64 µg/mL	> 64 µg/mL	> 64 µg/mL	–	> 64 µg/mL
COc1cc(CN2CCN(S(=O)(=O)c3ccc(Cl)cc3Cl)CC2)nc2ccc(F)cc12	–	> 64 µg/mL	–	> 64 µg/mL	–	> 64 µg/mL	–	–	> 64 µg/mL	> 64 µg/mL	> 64 µg/mL	> 64 µg/mL	–	–	> 64 µg/mL	> 64 µg/mL	> 64 µg/mL	> 64 µg/mL	–	> 64 µg/mL
COc1ccc2nc(CN3CCN(S(=O)(=O)c4c(C)cc(C)cc4C)CC3)cc(OC)c2c1	–	> 64 µg/mL	–	> 64 µg/mL	–	> 64 µg/mL	–	–	> 64 µg/mL	> 64 µg/mL	> 64 µg/mL	> 64 µg/mL	–	–	> 64 µg/mL	> 64 µg/mL	> 64 µg/mL	> 64 µg/mL	–	> 64 µg/mL
COc1cc(CN2CCN(S(=O)(=O)c3ccccc3F)CC2)nc2ccc(F)cc12	99.5%	16 µg/mL (≈ 36.9 µM)	91.8%	1 µg/mL (≈ 2.31 µM)	< 12%	0.06 µg/mL (≈ 0.138 µM)	< 12%	Non-Toxic	2 µg/mL (≈ 4.61 µM)	0.5 µg/mL (≈ 1.15 µM)	> 64 µg/mL	> 64 µg/mL	Non-Toxic	Non-Toxic	0.03 µg/mL (≈ 0.0692 µM)	0.5 µg/mL (≈ 1.15 µM)	> 64 µg/mL	0.5 µg/mL (≈ 1.15 µM)	88.6%	16 µg/mL (≈ 36.9 µM)

Source: ChEMBL document CHEMBL5230166, “Novel quinoline-piperazine hybrids: the design, synthesis and evaluation of antibacterial and antituberculosis properties” (RSC Med Chem, 2023)
